How the values were obtained:
[1] = Agonist activity at glucosylceramidase […] mutant in lymphoblast obtained from Gaucher disease patient using 4-methylumbelliferyl-beta-D-glucopyranoside as substrate preincubated at 5 nM for 3 days measured 2 hrs post substrate addition by fluorescence assay relative to untreated control; type: functional, Homo sapiens
Procedure, shortened: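 L444P homozygous lymphoblasts from a GD type 2 patient, cultured in RPMI-1640 with 15% FBS at 37 °C, 5% CO2, seeded 2 × 10^5 cells/well and treated 3 days. Sonicated water lysate assayed with 6 mM 4-MU-β-glucoside at pH 5.2 (citrate phosphate, taurocholate, Triton X-100), 37 °C for 2 h. Fluorescence at 355/460 nm, relative to untreated cells; triplicate.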

[2] = target: T1, Non-lysosomal glucosylceramidase (Mus musculus) (UniProt Q69ZF3); assay: Inhibition of GBA2 activity in mouse tissue homogenate at 5 uM
T1 sequence (whole entry): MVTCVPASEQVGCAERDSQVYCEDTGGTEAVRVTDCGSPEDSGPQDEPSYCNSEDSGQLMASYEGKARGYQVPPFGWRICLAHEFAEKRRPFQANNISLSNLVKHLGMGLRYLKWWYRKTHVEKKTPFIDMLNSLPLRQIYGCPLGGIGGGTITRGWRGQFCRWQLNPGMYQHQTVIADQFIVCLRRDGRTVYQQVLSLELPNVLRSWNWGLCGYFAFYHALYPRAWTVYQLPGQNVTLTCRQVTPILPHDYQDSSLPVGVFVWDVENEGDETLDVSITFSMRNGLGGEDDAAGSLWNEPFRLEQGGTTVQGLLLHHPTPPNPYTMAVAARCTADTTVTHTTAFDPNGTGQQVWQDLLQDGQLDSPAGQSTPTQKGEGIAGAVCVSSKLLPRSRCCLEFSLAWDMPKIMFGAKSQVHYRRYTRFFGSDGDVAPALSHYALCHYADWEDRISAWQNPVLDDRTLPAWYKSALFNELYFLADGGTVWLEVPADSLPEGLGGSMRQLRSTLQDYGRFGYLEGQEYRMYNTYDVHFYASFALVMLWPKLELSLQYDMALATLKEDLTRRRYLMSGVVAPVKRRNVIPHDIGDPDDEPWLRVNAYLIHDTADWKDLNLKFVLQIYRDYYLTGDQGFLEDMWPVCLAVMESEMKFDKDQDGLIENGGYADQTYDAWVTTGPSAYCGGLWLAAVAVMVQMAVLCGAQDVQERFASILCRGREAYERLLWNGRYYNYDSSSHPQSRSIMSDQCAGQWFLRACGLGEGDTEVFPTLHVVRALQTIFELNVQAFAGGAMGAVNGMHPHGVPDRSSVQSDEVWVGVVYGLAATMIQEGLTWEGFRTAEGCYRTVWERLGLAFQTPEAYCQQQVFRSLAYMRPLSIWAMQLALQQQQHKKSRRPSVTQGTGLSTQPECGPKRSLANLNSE
Procedure, shortened: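 Mouse tissue homogenates were used to separate nonlysosomal GBA2 from lysosomal GCase β-glucosidase activity. Compounds were screened at 50 and 5 μM with 3 mM substrate. Two independent experiments, each run in duplicate.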

| SMILES | fold change (FC) [1] | inhibition [2] [%] |
| --- | --- | --- |
| CCCCCCCCCN[C@H]1[C@H](O)[C@@H](O)[C@H](O)[C@@H](O)[C@@H]1OCCCCCCCCC.Cl | 1.2 | – |
| CCCCCCCCCN[C@@H]1[C@H](O)[C@@H](O)[C@H](O)[C@@H](O)[C@@H]1O | – | 69 |

From ChEMBL document CHEMBL2163314, “Potent aminocyclitol glucocerebrosidase inhibitors are subnanomolar pharmacological chaperones for treating gaucher disease” (J Med Chem, 2012)
